Results as given in ChEMBL document CHEMBL1156088, “Synthesis and biological activity of novel oxazolidinones” (2009).
≈ marks a conversion by molar mass, not a printed value.

The compounds below were run on Staphylococcus aureus (assay: Antibacterial activity against Staphylococcus aureus ATCC 25923 by NCCLS method).
Assay type: functional
Method in brief: (§1)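 In vitro MIC determination by the NCCLS method against a panel of gram-positive bacteria. Two oxazolidinone reference standards were tested alongside.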
`O=C(CF)NC[C@H]1CN(c2ccc(N3CCN(Cc4ccc([N+](=O)[O-])o4)CC3)c(F)c2)C(=O)O1` showed an MIC of 4 µg/mL (≈ 8.34 µM).
`O=C(NC[C@H]1CN(c2ccc(N3CCN(Cc4ccc([N+](=O)[O-])o4)CC3)c(F)c2)C(=O)O1)C(F)F` showed an MIC of 2 µg/mL (≈ 4.02 µM).
`CN(C)C(=S)NC[C@H]1CN(c2ccc(N3CCN(Cc4ccc([N+](=O)[O-])o4)CC3)c(F)c2)C(=O)O1` showed an MIC of over 16 µg/mL.
Compound `O=C1O[C@@H](CO)CN1c1ccc(N2CCN(Cc3ccc([N+](=O)[O-])o3)CC2)c(F)c1` has an MIC of over 16 µg/mL.
`NC(=S)NC[C@H]1CN(c2ccc(N3CCN(Cc4ccc([N+](=O)[O-])o4)CC3)c(F)c2)C(=O)O1` gave an MIC of 1 µg/mL (≈ 2.09 µM).
`COC(=O)NC[C@H]1CN(c2ccc(N3CCN(Cc4ccc([N+](=O)[O-])o4)CC3)c(F)c2)C(=O)O1` showed an MIC of 8 µg/mL (≈ 16.8 µM).
Work on `NC[C@H]1CN(c2ccc(N3CCN(Cc4ccc([N+](=O)[O-])o4)CC3)c(F)c2)C(=O)O1` yielded an MIC of over 16 µg/mL.

Each compound was assayed on Streptococcus pneumoniae (assay: Antibacterial activity against Streptococcus pneumoniae ATCC 6303 by NCCLS method).
Assay type: functional
Method in brief: as §1
For `O=C(CF)NC[C@H]1CN(c2ccc(N3CCN(Cc4ccc([N+](=O)[O-])o4)CC3)c(F)c2)C(=O)O1`, the MIC was 1 µg/mL (≈ 2.09 µM).
`O=C(NC[C@H]1CN(c2ccc(N3CCN(Cc4ccc([N+](=O)[O-])o4)CC3)c(F)c2)C(=O)O1)C(F)F` gave an MIC of 0.5 µg/mL (≈ 1.01 µM).
`CN(C)C(=S)NC[C@H]1CN(c2ccc(N3CCN(Cc4ccc([N+](=O)[O-])o4)CC3)c(F)c2)C(=O)O1` showed an MIC of over 16 µg/mL.
For `O=C1O[C@@H](CO)CN1c1ccc(N2CCN(Cc3ccc([N+](=O)[O-])o3)CC2)c(F)c1`, the MIC was over 16 µg/mL.
With `NC(=S)NC[C@H]1CN(c2ccc(N3CCN(Cc4ccc([N+](=O)[O-])o4)CC3)c(F)c2)C(=O)O1` the MIC was under 0.06 µg/mL.
`COC(=O)NC[C@H]1CN(c2ccc(N3CCN(Cc4ccc([N+](=O)[O-])o4)CC3)c(F)c2)C(=O)O1` was tested, and the MIC was 1 µg/mL (≈ 2.09 µM).
In the case of `NC[C@H]1CN(c2ccc(N3CCN(Cc4ccc([N+](=O)[O-])o4)CC3)c(F)c2)C(=O)O1`, the MIC is reported as over 16 µg/mL.

These compounds were tested on Staphylococcus aureus (assay: Antibacterial activity against methicillin-resistant Staphylococcus aureus 33 by NCCLS method).
Assay type: functional
Method in brief: (§2)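 In vitro MIC determined by the NCCLS method against a panel of gram-positive bacteria. Ranbezolid and linezolid were run alongside as reference standards.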
In the case of `O=C(CF)NC[C@H]1CN(c2ccc(N3CCN(Cc4ccc([N+](=O)[O-])o4)CC3)c(F)c2)C(=O)O1`, the MIC is reported as 4 µg/mL (≈ 8.34 µM).
For `O=C(NC[C@H]1CN(c2ccc(N3CCN(Cc4ccc([N+](=O)[O-])o4)CC3)c(F)c2)C(=O)O1)C(F)F`, the MIC was 2 µg/mL (≈ 4.02 µM).
With `CN(C)C(=S)NC[C@H]1CN(c2ccc(N3CCN(Cc4ccc([N+](=O)[O-])o4)CC3)c(F)c2)C(=O)O1` the MIC was over 16 µg/mL.
With `O=C1O[C@@H](CO)CN1c1ccc(N2CCN(Cc3ccc([N+](=O)[O-])o3)CC2)c(F)c1` the MIC was over 16 µg/mL.
For `NC(=S)NC[C@H]1CN(c2ccc(N3CCN(Cc4ccc([N+](=O)[O-])o4)CC3)c(F)c2)C(=O)O1`, the MIC was 1 µg/mL (≈ 2.09 µM).
In the case of `COC(=O)NC[C@H]1CN(c2ccc(N3CCN(Cc4ccc([N+](=O)[O-])o4)CC3)c(F)c2)C(=O)O1`, the MIC is reported as 8 µg/mL (≈ 16.8 µM).
In the case of `NC[C@H]1CN(c2ccc(N3CCN(Cc4ccc([N+](=O)[O-])o4)CC3)c(F)c2)C(=O)O1`, the MIC is reported as over 16 µg/mL.

Each compound was assayed on Streptococcus pyogenes (assay: Antibacterial activity against Streptococcus pyogenes ATCC 19615 by NCCLS method).
Assay type: functional
Method in brief: as §1
Work on `O=C(CF)NC[C@H]1CN(c2ccc(N3CCN(Cc4ccc([N+](=O)[O-])o4)CC3)c(F)c2)C(=O)O1` yielded an MIC of 0.5 µg/mL (≈ 1.04 µM).
With `O=C(NC[C@H]1CN(c2ccc(N3CCN(Cc4ccc([N+](=O)[O-])o4)CC3)c(F)c2)C(=O)O1)C(F)F` the MIC was 0.5 µg/mL (≈ 1.01 µM).
Work on `CN(C)C(=S)NC[C@H]1CN(c2ccc(N3CCN(Cc4ccc([N+](=O)[O-])o4)CC3)c(F)c2)C(=O)O1` yielded an MIC of over 16 µg/mL.
For `O=C1O[C@@H](CO)CN1c1ccc(N2CCN(Cc3ccc([N+](=O)[O-])o3)CC2)c(F)c1`, the MIC was over 16 µg/mL.
With `NC(=S)NC[C@H]1CN(c2ccc(N3CCN(Cc4ccc([N+](=O)[O-])o4)CC3)c(F)c2)C(=O)O1` the MIC was 0.25 µg/mL (≈ 0.522 µM).
Compound `COC(=O)NC[C@H]1CN(c2ccc(N3CCN(Cc4ccc([N+](=O)[O-])o4)CC3)c(F)c2)C(=O)O1` has an MIC of 1 µg/mL (≈ 2.09 µM).
For `NC[C@H]1CN(c2ccc(N3CCN(Cc4ccc([N+](=O)[O-])o4)CC3)c(F)c2)C(=O)O1`, the MIC was over 16 µg/mL.

What follows are compounds tested on Enterococcus faecium (assay: Antibacterial activity against vancomycin-resistant Enterococcus faecium 6A by NCCLS method).
Assay type: functional
Method in brief: as §2
In the case of `O=C(CF)NC[C@H]1CN(c2ccc(N3CCN(Cc4ccc([N+](=O)[O-])o4)CC3)c(F)c2)C(=O)O1`, the MIC is reported as 4 µg/mL (≈ 8.34 µM).
For `O=C(NC[C@H]1CN(c2ccc(N3CCN(Cc4ccc([N+](=O)[O-])o4)CC3)c(F)c2)C(=O)O1)C(F)F`, the MIC was 2 µg/mL (≈ 4.02 µM).
`CN(C)C(=S)NC[C@H]1CN(c2ccc(N3CCN(Cc4ccc([N+](=O)[O-])o4)CC3)c(F)c2)C(=O)O1` was tested, and the MIC was over 16 µg/mL.
`O=C1O[C@@H](CO)CN1c1ccc(N2CCN(Cc3ccc([N+](=O)[O-])o3)CC2)c(F)c1` was tested, and the MIC was over 16 µg/mL.
For `NC(=S)NC[C@H]1CN(c2ccc(N3CCN(Cc4ccc([N+](=O)[O-])o4)CC3)c(F)c2)C(=O)O1`, the MIC was 1 µg/mL (≈ 2.09 µM).
In the case of `COC(=O)NC[C@H]1CN(c2ccc(N3CCN(Cc4ccc([N+](=O)[O-])o4)CC3)c(F)c2)C(=O)O1`, the MIC is reported as 8 µg/mL (≈ 16.8 µM).
`NC[C@H]1CN(c2ccc(N3CCN(Cc4ccc([N+](=O)[O-])o4)CC3)c(F)c2)C(=O)O1` showed an MIC of over 16 µg/mL.

The compounds below were run on Staphylococcus aureus (assay: Antibacterial activity against Staphylococcus aureus 15187 by NCCLS method).
Assay type: functional
Method in brief: as §1
`O=C(CF)NC[C@H]1CN(c2ccc(N3CCN(Cc4ccc([N+](=O)[O-])o4)CC3)c(F)c2)C(=O)O1` showed an MIC of 2 µg/mL (≈ 4.17 µM).
`O=C(NC[C@H]1CN(c2ccc(N3CCN(Cc4ccc([N+](=O)[O-])o4)CC3)c(F)c2)C(=O)O1)C(F)F` showed an MIC of 1 µg/mL (≈ 2.01 µM).
Compound `CN(C)C(=S)NC[C@H]1CN(c2ccc(N3CCN(Cc4ccc([N+](=O)[O-])o4)CC3)c(F)c2)C(=O)O1` has an MIC of over 16 µg/mL.
For `O=C1O[C@@H](CO)CN1c1ccc(N2CCN(Cc3ccc([N+](=O)[O-])o3)CC2)c(F)c1`, the MIC was over 16 µg/mL.
In the case of `NC(=S)NC[C@H]1CN(c2ccc(N3CCN(Cc4ccc([N+](=O)[O-])o4)CC3)c(F)c2)C(=O)O1`, the MIC is reported as 1 µg/mL (≈ 2.09 µM).
`COC(=O)NC[C@H]1CN(c2ccc(N3CCN(Cc4ccc([N+](=O)[O-])o4)CC3)c(F)c2)C(=O)O1` showed an MIC of 8 µg/mL (≈ 16.8 µM).
`NC[C@H]1CN(c2ccc(N3CCN(Cc4ccc([N+](=O)[O-])o4)CC3)c(F)c2)C(=O)O1` showed an MIC of over 16 µg/mL.

What follows are compounds tested on Staphylococcus aureus (assay: Antibacterial activity against methicillin-resistant Staphylococcus aureus 562 by NCCLS method).
Assay type: functional
Method in brief: as §2
With `O=C(CF)NC[C@H]1CN(c2ccc(N3CCN(Cc4ccc([N+](=O)[O-])o4)CC3)c(F)c2)C(=O)O1` the MIC was 2 µg/mL (≈ 4.17 µM).
Compound `O=C(NC[C@H]1CN(c2ccc(N3CCN(Cc4ccc([N+](=O)[O-])o4)CC3)c(F)c2)C(=O)O1)C(F)F` has an MIC of 2 µg/mL (≈ 4.02 µM).
Compound `CN(C)C(=S)NC[C@H]1CN(c2ccc(N3CCN(Cc4ccc([N+](=O)[O-])o4)CC3)c(F)c2)C(=O)O1` has an MIC of over 16 µg/mL.
In the case of `O=C1O[C@@H](CO)CN1c1ccc(N2CCN(Cc3ccc([N+](=O)[O-])o3)CC2)c(F)c1`, the MIC is reported as over 16 µg/mL.
With `NC(=S)NC[C@H]1CN(c2ccc(N3CCN(Cc4ccc([N+](=O)[O-])o4)CC3)c(F)c2)C(=O)O1` the MIC was 1 µg/mL (≈ 2.09 µM).
`COC(=O)NC[C@H]1CN(c2ccc(N3CCN(Cc4ccc([N+](=O)[O-])o4)CC3)c(F)c2)C(=O)O1` gave an MIC of 2 µg/mL (≈ 4.19 µM).
With `NC[C@H]1CN(c2ccc(N3CCN(Cc4ccc([N+](=O)[O-])o4)CC3)c(F)c2)C(=O)O1` the MIC was over 16 µg/mL.

These compounds were tested on Enterococcus faecalis (assay: Antibacterial activity against Enterococcus faecalis ATCC 29212 by NCCLS method).
Assay type: functional
Method in brief: as §1
Work on `O=C(CF)NC[C@H]1CN(c2ccc(N3CCN(Cc4ccc([N+](=O)[O-])o4)CC3)c(F)c2)C(=O)O1` yielded an MIC of 4 µg/mL (≈ 8.34 µM).
`O=C(NC[C@H]1CN(c2ccc(N3CCN(Cc4ccc([N+](=O)[O-])o4)CC3)c(F)c2)C(=O)O1)C(F)F` gave an MIC of 2 µg/mL (≈ 4.02 µM).
`CN(C)C(=S)NC[C@H]1CN(c2ccc(N3CCN(Cc4ccc([N+](=O)[O-])o4)CC3)c(F)c2)C(=O)O1` gave an MIC of over 16 µg/mL.
`O=C1O[C@@H](CO)CN1c1ccc(N2CCN(Cc3ccc([N+](=O)[O-])o3)CC2)c(F)c1` showed an MIC of over 16 µg/mL.
For `NC(=S)NC[C@H]1CN(c2ccc(N3CCN(Cc4ccc([N+](=O)[O-])o4)CC3)c(F)c2)C(=O)O1`, the MIC was 0.5 µg/mL (≈ 1.04 µM).
`COC(=O)NC[C@H]1CN(c2ccc(N3CCN(Cc4ccc([N+](=O)[O-])o4)CC3)c(F)c2)C(=O)O1` was tested, and the MIC was 8 µg/mL (≈ 16.8 µM).
In the case of `NC[C@H]1CN(c2ccc(N3CCN(Cc4ccc([N+](=O)[O-])o4)CC3)c(F)c2)C(=O)O1`, the MIC is reported as over 16 µg/mL.
